Assay results published in ChEMBL document CHEMBL2163327, “Design, synthesis, and evaluation of potential prodrugs of DFMO for reductive activation” (Bioorg Med Chem Lett, 2012).

How the values were obtained:
Trypanosoma brucei [1] = test: Activity of His-tagged Trypanosoma brucei nitroreductase assessed as oxidation of NADH
In short: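 Purified His-tagged T. brucei nitroreductase (TbNTR) incubated with test compound; NADH consumption followed as change in absorbance at 340 nm.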

Trypanosoma brucei [2] = test: Antitrypanosomal activity against wild type Trypanosoma brucei bloodstream form assessed as growth inhibition after 3 days by Alamar blue assay; type: functional, organism-based; details: 72 h
In short: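 Bloodstream-form T. brucei seeded at 1 × 10³ per mL in growth medium with a range of test compound concentrations; 3 days at 37 °C, then alamarBlue added and incubation continued 16 h before reading.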

Trypanosoma brucei [3] = test: Antitrypanosomal activity against Trypanosoma brucei bloodstream form overexpressing nitroreductase assessed as growth inhibition after 3 days by Alamar blue assay; type: functional, organism-based; details: 72 h
In short: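 Bloodstream-form T. brucei induced to express elevated nitroreductase, with non-induced parasites as controls. Parasites seeded at 1 × 10³ mL⁻¹ in growth medium with a range of test-compound concentrations and incubated 3 days at 37 °C. alamarBlue was then added for a further 16 h as the viability read-out.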

SMILES | Activity (Trypanosoma brucei [1]) | IC50 (Trypanosoma brucei [2]) | IC50 (Trypanosoma brucei [3])
CC1CS(=O)(=O)CCN1/N=C/c1ccc([N+](=O)[O-])o1 (configuration not stated) [NIFURTIMOX] | 423 nmol/min/mg | 1.83 µM | 0.26 µM
NCCCC(N)(C(=O)OCc1ccc([N+](=O)[O-])cc1F)C(F)F (configuration not stated) | 203 nmol/min/mg | > 100 µM | 
NC(CCCNC(=O)OCc1ccc([N+](=O)[O-])cc1F)(C(=O)O)C(F)F (configuration not stated) | 260 nmol/min/mg | 39.5 µM | 39.9 µM
NCCCC(N)(C(=O)O)C(F)F (configuration not stated) [EFLORNITHINE] | 21 nmol/min/mg | 8.3 µM | 
O=C(NCCCC(NC(=O)OCc1ccc([N+](=O)[O-])cc1F)(C(=O)O)C(F)F)OCc1ccc([N+](=O)[O-])cc1F (configuration not stated) | 312 nmol/min/mg | > 100 µM | 

Further lines, with some results ahead:

Activity (Trypanosoma brucei [1]) | IC50 (Trypanosoma brucei [2]) | SMILES | IC50 (Trypanosoma brucei [3])
140 nmol/min/mg | > 100 µM | O=C(NCCCC(NC(=O)OCc1ccc([N+](=O)[O-])cc1)(C(=O)O)C(F)F)OCc1ccc([N+](=O)[O-])cc1 (configuration not stated) | 
60 nmol/min/mg | > 100 µM | NCCCC(N)(C(=O)OCc1ccc([N+](=O)[O-])cc1)C(F)F (configuration not stated) | 
33 nmol/min/mg | > 100 µM | NC(CCCNC(=O)OCc1ccc([N+](=O)[O-])cc1)(C(=O)O)C(F)F (configuration not stated) | 
42 nmol/min/mg | > 100 µM | NCCCC(NC(=O)OCc1ccc([N+](=O)[O-])cc1)(C(=O)O)C(F)F (configuration not stated) | 
227 nmol/min/mg | > 100 µM | NCCCC(NC(=O)OCc1ccc([N+](=O)[O-])cc1F)(C(=O)O)C(F)F (configuration not stated) | 
